{"data": "Published values collected from several papers", "target": "Casein kinase II subunit alpha (CSNK2A1, Homo sapiens, UniProt P68400)"}
{"Compound": "COc1cc(Nc2cnc(C#N)c(O[C@H](C)CN(C)C)n2)ncc1-c1cnn(C)c1", "test": "enzyme activity, inhibitor, radiometric", "setting": "1 µM", "measurement": "remaining activity", "result": "110%"}
{"Compound": "O=C1Nc2ccc(Cl)cc2C1=Cc1cc(Cl)c(O)c(Cl)c1", "test": "cell-free assay", "setting": "0.5 µM", "measurement": "remaining signal", "result": "26.5%"}
{"Compound": "CCN(CC)c1ccc(C2=NNC(=O)CC2C)cc1[N+](=O)[O-] (stereo not shown)", "test": "enzyme activity, inhibitor", "setting": "10 µM", "measurement": "remaining activity", "result": "96%"}
{"Compound": "O=C(N1CCS(=O)(=O)CC1)N1C[C@H](c2ccc(OC(F)(F)F)cc2)C[C@H](c2nc(C3CC3)no2)C1", "test": "cell-free assay, competition with immobilised ligand", "setting": "1 µM", "measurement": "remaining binding", "result": "100%"}
{"Compound": "Cc1cnc(NC2CCOCC2)nc1-n1cnc(C(=O)NC(CN)c2cc(F)cc(Cl)c2)c1 (stereo not shown)", "test": "enzyme activity, inhibitor, radiometric", "setting": "1 µM", "measurement": "remaining activity", "result": "106%"}
{"Compound": "CC(C)(C)c1nc(-c2cccc(NS(=O)(=O)c3c(F)cccc3F)c2F)c(-c2ccnc(N)n2)s1", "test": "enzyme activity, inhibitor, radiometric", "setting": "1 µM", "measurement": "remaining activity", "result": "85%"}
{"Compound": "O=C1NC(=O)c2cc(Nc3ccc(F)cc3)c(Nc3ccc(F)cc3)cc21", "test": "cell-free assay, inhibitor", "setting": "0.5 µM", "measurement": "remaining signal", "result": "95.7%"}
{"Compound": "CCN(CC)CCNC(=O)c1c(C)[nH]c(/C=C2\\C(=O)Nc3ccc(F)cc32)c1C", "test": "enzyme activity, inhibitor", "setting": "0.3 µM", "measurement": "inhibition", "result": "-7%"}
{"Compound": "Cn1c2c(c3ccccc31)C(C#N)C(C)(C)NC2=O (stereo not shown)", "test": "thermal stability, DSF", "setting": "10 µM", "measurement": "ΔTm", "result": "0.8 °C"}
{"Compound": "Cc1sc(C(=O)NC2COC2)cc1-n1cc(NC(=O)Nc2c(F)cccc2Cl)cn1", "test": "enzyme activity, inhibitor", "setting": "10 µM", "measurement": "remaining activity", "result": "97%"}
{"Compound": "Cn1c2c(Cl)c(Cl)ccc2c2cc[nH]c(=O)c21", "test": "thermal stability, DSF", "setting": "10 µM", "measurement": "ΔTm", "result": "1.3 °C"}
{"Compound": "O=C1CCc2cc(Nc3cc(OC4CCOCC4)c([N+](=O)[O-])cc3Cl)ccc2N1", "test": "cell-free assay, competition with immobilised ligand", "setting": "1 µM", "measurement": "remaining binding", "result": "84%"}
{"Compound": "Cn1c2c(c3ccc(Cl)c(Cl)c31)C(C#N)C1(CCOCC1)NC2=O (stereo not shown)", "test": "thermal stability, DSF", "setting": "10 µM", "measurement": "ΔTm", "result": "2.1 °C"}
{"Compound": "N#CCCc1ccc2c(c1)-c1[nH]c3ccc([N+](=O)[O-])cc3c1CC(=O)N2", "test": "cell-free assay", "setting": "0.5 µM", "measurement": "remaining signal", "result": "91.2%"}
{"Compound": "CC(C)(C)C(=O)c1sc(NC2CCCCC2)nc1N", "test": "enzyme activity, inhibitor", "setting": "10 µM", "measurement": "remaining activity", "result": "118%"}
{"Compound": "Oc1cccc(-c2nc(N3CCOCC3)c3oc4ncccc4c3n2)c1", "test": "enzyme activity, inhibitor", "setting": "10 µM", "measurement": "remaining activity", "result": "102%"}
{"Compound": "CCC1(CC)NC(=O)c2c(c3ccc(Cl)c(Cl)c3n2C)C1C#N (stereo not shown)", "test": "thermal stability, DSF", "setting": "10 µM", "measurement": "ΔTm", "result": "0 °C"}
{"Compound": "Cc1ccc(Nc2nccc(N(C)c3ccc4c(C)n(C)nc4c3)n2)cc1S(N)(=O)=O", "test": "enzyme activity, inhibitor", "setting": "10 µM", "measurement": "inhibition", "result": "-7%"}
{"Compound": "C[C@@H]1CN(c2cc(-c3n[nH]c4ccc(OC5(C)CC5)cc34)ncn2)C[C@H](C)O1", "test": "cell-free assay, competition with immobilised ligand", "setting": "0.1 µM", "measurement": "remaining binding", "result": "66%"}
{"Compound": "COc1cc(Cl)c(C(=O)N[C@@H](CN[C@H]2CC[C@@H](N)CC2)Cc2ccc(C#N)cc2)cc1-c1ccc(CN[C@H](C)c2ccc(C)cc2)o1", "test": "enzyme activity, inhibitor", "setting": "1 µM", "measurement": "remaining activity", "result": "104%"}
{"Compound": "CC(C)(O)[C@H]1CC[C@H](Nc2ccc3ncc(-c4cccc(C(F)(F)F)c4)n3n2)CC1", "test": "enzyme activity, inhibitor", "setting": "1 µM", "measurement": "remaining activity", "result": "61%"}
{"Compound": "O=C(Nc1cnc(Oc2ccc(F)cc2)nc1)N1CCc2ncccc2[C@@H]1c1ccc(F)cc1", "test": "cell-free assay, competition with immobilised ligand", "setting": "1 µM", "measurement": "remaining binding", "result": "93%"}
{"Compound": "COc1cc2ncnc(Nc3ccc(Oc4ccccc4)cc3C)c2cc1OC", "test": "enzyme activity, inhibitor", "setting": "1 µM", "measurement": "inhibition", "result": "11%"}
{"Compound": "NS(=O)(=O)c1cc(NC(=O)Cc2ccccc2)ccc1Oc1cccc(Cl)c1", "test": "cell-free assay, competition with immobilised ligand", "setting": "1 µM", "measurement": "remaining binding", "result": "96%"}
{"Compound": "Cc1ccc(NC(=O)c2ccc(C)c(C(F)(F)F)c2)cc1C#Cc1nn(C2CCC(O)CC2)c2ncnc(N)c12 (stereo not shown)", "test": "cell-free assay, inhibitor", "setting": "10 µM", "measurement": "remaining signal", "result": "105%"}
{"Compound": "COc1cccc(CNC(=O)c2nc3scc(COCc4ccc(C(=O)O)cc4)c3c(=O)[nH]2)c1", "test": "cell-free assay, competition with immobilised ligand", "setting": "1 µM", "measurement": "remaining binding", "result": "90.7%"}
{"Compound": "Cn1c(=O)n(-c2ccc(C(C)(C)C#N)cc2)c2c3cc(-c4cnc5ccccc5c4)ccc3ncc21", "test": "enzyme activity, inhibitor", "setting": "10 µM", "measurement": "remaining activity", "result": "79%"}
{"Compound": "O=C(O)c1cc(-c2ccc(C3CCNCC3)cc2)c2ccc(-c3ccc(C(F)(F)F)cc3)cc2c1", "test": "cell-free assay, competition with immobilised ligand", "setting": "1 µM", "measurement": "remaining binding", "result": "100%"}
{"Compound": "Cn1c2c(c3ccc(Cl)c(Cl)c31)C(C#N)C1(CCN(C(=O)OC(C)(C)C)CC1)NC2=O (racemic)", "test": "thermal stability, DSF", "setting": "10 µM", "measurement": "ΔTm", "result": "-0.1 °C"}
{"Compound": "C[C@@H]1CN(c2cc(-c3nn(C)c4ccc(OC5(C)CC5)cc34)ncn2)C[C@H](C)O1", "test": "cell-free assay, competition with immobilised ligand", "setting": "1 µM", "measurement": "remaining binding", "result": "76%"}
{"Compound": "Cc1ccc(C(=O)NCc2ccsc2)cc1C#Cc1cn(C(C)C)c2ncnc(N)c12", "test": "enzyme activity, inhibitor", "setting": "1 µM", "measurement": "activity vs control", "result": "94%"}
